Test results published in ChEMBL document CHEMBL4689842, “EUbOPEN Chemogenomics Library wave 1” (2021).

Test system: Fibroblast
Experiment: Multiplex assay against human fibroblast
Format: toxicity, cell-based
How it was run: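 Cells stained live at seeding with Hoechst33342, BioTracker Green Microtubule Cytoskeleton Dye, MitoTracker Red and Annexin V Alexa Fluor 680 were imaged on a CQ1 microscope at 37°C and 5% CO2 after compound addition. Their classification by CellPathfinder machine-learning gating ran from Hoechst high-intensity objects versus normal cells, to healthy, pyknosed or fragmented nuclei among normal cells, to mitotic or apoptotic among pyknosed cells. Tubulin, mitochondrial-mass and membrane-permeability phenotypes are per cents of healthy-nucleus cells.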

[1] = 12 h, 1 µM, compound concentration 1 uM, replicate 1
[2] = 12 h, 1 µM, compound concentration 1 uM, replicate 2
[3] = 12 h, 10 µM, compound concentration 10 uM, replicate 1
[4] = 12 h, 10 µM, compound concentration 10 uM, replicate 2
[5] = 24 h, 1 µM, compound concentration 1 uM, replicate 1
[6] = 24 h, 1 µM, compound concentration 1 uM, replicate 2
[7] = 24 h, 10 µM, compound concentration 10 uM, replicate 1
[8] = 24 h, 10 µM, compound concentration 10 uM, replicate 2
[9] = 48 h, 1 µM, compound concentration 1 uM, replicate 1
[10] = 48 h, 1 µM, compound concentration 1 uM, replicate 2
[11] = 48 h, 10 µM, compound concentration 10 uM, replicate 1
[12] = 48 h, 10 µM, compound concentration 10 uM, replicate 2

Oc1cccc(-c2nc(N3CCOCC3)c3oc4ncccc4c3n2)c1 [PI-103]
Population Apoptotic (%) [1]: 64%
Population Fragmented Nuclei (%) [1]: 32%
Population Healthy Nuclei (%) [1]: 39%
Population Hoechst High Intensity Objects (%) [1]: 12%
Population Membrane Permeable-Phenotype (%) [1]: 14%
Population Mitochondria Different-Phenotype (%) [1]: 1%
Population Mitotic Cells (%) [1]: 36%
Population Normal (%) [1]: 87%
Population Pyknosed Nuclei (%) [1]: 28%
Population Tubulin-Different-Phenotype (%) [1]: 17%
Total Cell Count [1]: 199
Population Apoptotic (%) [2]: 47%
Population Fragmented Nuclei (%) [2]: 10%
Population Healthy Nuclei (%) [2]: 63%
Population Hoechst High Intensity Objects (%) [2]: 5%
Population Membrane Permeable-Phenotype (%) [2]: 2%
Population Mitochondria Different-Phenotype (%) [2]: 7%
Population Mitotic Cells (%) [2]: 52%
Population Normal (%) [2]: 94%
Population Pyknosed Nuclei (%) [2]: 26%
Population Tubulin-Different-Phenotype (%) [2]: 0%
Total Cell Count [2]: 73
Population Apoptotic (%) [3]: 70%
Population Fragmented Nuclei (%) [3]: 34%
Population Healthy Nuclei (%) [3]: 34%
Population Hoechst High Intensity Objects (%) [3]: 23%
Population Membrane Permeable-Phenotype (%) [3]: 33%
Population Mitochondria Different-Phenotype (%) [3]: 16%
Population Mitotic Cells (%) [3]: 29%
Population Normal (%) [3]: 76%
Population Pyknosed Nuclei (%) [3]: 30%
Population Tubulin-Different-Phenotype (%) [3]: 77%
Total Cell Count [3]: 135
Population Apoptotic (%) [4]: 36%
Population Fragmented Nuclei (%) [4]: 18%
Population Healthy Nuclei (%) [4]: 39%
Population Hoechst High Intensity Objects (%) [4]: 5%
Population Mitochondria Different-Phenotype (%) [4]: 59%
Population Mitotic Cells (%) [4]: 63%
Population Normal (%) [4]: 94%
Population Pyknosed Nuclei (%) [4]: 41%
Population Tubulin-Different-Phenotype (%) [4]: 83%
Total Cell Count [4]: 69
Population Apoptotic (%) [5]: 64%
Population Fragmented Nuclei (%) [5]: 30%
Population Healthy Nuclei (%) [5]: 46%
Population Hoechst High Intensity Objects (%) [5]: 14%
Population Membrane Permeable-Phenotype (%) [5]: 18%
Population Mitochondria Different-Phenotype (%) [5]: 5%
Population Mitotic Cells (%) [5]: 35%
Population Normal (%) [5]: 85%
Population Pyknosed Nuclei (%) [5]: 22%
Population Tubulin-Different-Phenotype (%) [5]: 30%
Total Cell Count [5]: 189
Population Apoptotic (%) [6]: 75%
Population Fragmented Nuclei (%) [6]: 14%
Population Healthy Nuclei (%) [6]: 69%
Population Hoechst High Intensity Objects (%) [6]: 6%
Population Membrane Permeable-Phenotype (%) [6]: 3%
Population Mitochondria Different-Phenotype (%) [6]: 3%
Population Mitotic Cells (%) [6]: 25%
Population Normal (%) [6]: 93%
Population Pyknosed Nuclei (%) [6]: 16%
Population Tubulin-Different-Phenotype (%) [6]: 1%
Total Cell Count [6]: 73
Population Apoptotic (%) [7]: 66%
Population Fragmented Nuclei (%) [7]: 32%
Population Healthy Nuclei (%) [7]: 32%
Population Hoechst High Intensity Objects (%) [7]: 32%
Population Membrane Permeable-Phenotype (%) [7]: 37%
Population Mitochondria Different-Phenotype (%) [7]: 12%
Population Mitotic Cells (%) [7]: 33%
Population Normal (%) [7]: 67%
Population Pyknosed Nuclei (%) [7]: 36%
Population Tubulin-Different-Phenotype (%) [7]: 70%
Total Cell Count [7]: 111
Population Apoptotic (%) [8]: 50%
Population Fragmented Nuclei (%) [8]: 28%
Population Healthy Nuclei (%) [8]: 24%
Population Hoechst High Intensity Objects (%) [8]: 4%
Population Membrane Permeable-Phenotype (%) [8]: 44%
Population Mitochondria Different-Phenotype (%) [8]: 75%
Population Mitotic Cells (%) [8]: 49%
Population Normal (%) [8]: 95%
Population Pyknosed Nuclei (%) [8]: 47%
Population Tubulin-Different-Phenotype (%) [8]: 89%
Total Cell Count [8]: 80
Population Apoptotic (%) [9]: 33%
Population Fragmented Nuclei (%) [9]: 33%
Population Healthy Nuclei (%) [9]: 53%
Population Membrane Permeable-Phenotype (%) [9]: 20%
Population Mitochondria Different-Phenotype (%) [9]: 5%
Population Mitotic Cells (%) [9]: 66%
Population Pyknosed Nuclei (%) [9]: 12%
Population Tubulin-Different-Phenotype (%) [9]: 22%
Total Cell Count [9]: 163
Population Apoptotic (%) [10]: 60%
Population Fragmented Nuclei (%) [10]: 32%
Population Healthy Nuclei (%) [10]: 62%
Population Hoechst High Intensity Objects (%) [10]: 14%
Population Membrane Permeable-Phenotype (%) [10]: 34%
Population Mitochondria Different-Phenotype (%) [10]: 8%
Population Mitotic Cells (%) [10]: 40%
Population Normal (%) [10]: 85%
Population Pyknosed Nuclei (%) [10]: 4%
Population Tubulin-Different-Phenotype (%) [10]: 47%
Total Cell Count [10]: 129
Population Apoptotic (%) [11]: 46%
Population Fragmented Nuclei (%) [11]: 35%
Population Healthy Nuclei (%) [11]: 43%
Population Hoechst High Intensity Objects (%) [11]: 33%
Population Membrane Permeable-Phenotype (%) [11]: 34%
Population Mitochondria Different-Phenotype (%) [11]: 12%
Population Mitotic Cells (%) [11]: 53%
Population Normal (%) [11]: 66%
Population Pyknosed Nuclei (%) [11]: 20%
Population Tubulin-Different-Phenotype (%) [11]: 68%
Total Cell Count [11]: 110
Population Apoptotic (%) [12]: 78%
Population Fragmented Nuclei (%) [12]: 36%
Population Healthy Nuclei (%) [12]: 42%
Population Hoechst High Intensity Objects (%) [12]: 40%
Population Membrane Permeable-Phenotype (%) [12]: 20%
Population Mitochondria Different-Phenotype (%) [12]: 24%
Population Mitotic Cells (%) [12]: 21%
Population Normal (%) [12]: 59%
Population Tubulin-Different-Phenotype (%) [12]: 58%
Total Cell Count [12]: 114
